Columns and labels:
Format in all cases: functional
NCI-H226 = experiment: Growth inhibition of human NCI-H226 cells at 10 uM after 48 hrs by SRB assay; settings: NCI-H226, 48 h, read-out: GI
Procedure, shortened: (§1)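 NCI-60 primary one-dose screen run at the US NCI, with human tumour lines from nine cancer types. Compound added once at 10^-5 M, followed by 48 h incubation. End point was sulforhodamine B protein staining read spectrophotometrically. Result given as percent growth of treated cells against untreated controls, reported as % growth inhibition.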

[1] = Growth inhibition of human LOXIMVI cells at 10 uM after 48 hrs by SRB assay; settings: LOX IMVI, read-out: GI; procedure, shortened: as §1
[2] = Growth inhibition of human RXF393 cells at 10 uM after 48 hrs by SRB assay; settings: RXF 393, 48 h, read-out: GI; procedure, shortened: as §1
786-0 = experiment: Growth inhibition of human 786-0 cells at 10 uM after 48 hrs by SRB assay; settings: 786-0, 48 h, read-out: GI
Procedure, shortened: (§2)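 NCI primary one-dose screen. A single concentration of 10^-5 M was added to the cell culture, followed by 48 h incubation and an SRB protein-dye endpoint read spectrophotometrically. Results are growth percentage relative to untreated control cells, reported as % growth inhibition.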

[3] = Growth inhibition of human OVCAR8 cells at 10 uM after 48 hrs by SRB assay; settings: OVCAR-8, 48 h, read-out: GI; procedure, shortened: as §1
SNB-19 = experiment: Growth inhibition of human SNB19 cells at 10 uM after 48 hrs by SRB assay; settings: SNB-19, 48 h, read-out: GI; procedure, shortened: as §1
IGROV-1 = experiment: Growth inhibition of human IGROV1 cells at 10 uM after 48 hrs by SRB assay; settings: IGROV-1, 48 h, read-out: GI; procedure, shortened: as §1
SN12C = experiment: Growth inhibition of human SN12C cells at 10 uM after 48 hrs by SRB assay; settings: read-out: GI; procedure, shortened: as §1
[4] = Growth inhibition of human OVCAR4 cells at 10 uM after 48 hrs by SRB assay; settings: OVCAR-4, 48 h, read-out: GI; procedure, shortened: as §1
HCT-116 = experiment: Growth inhibition of human HCT116 cells at 10 uM after 48 hrs by SRB assay; settings: HCT-116, 48 h, read-out: GI; procedure, shortened: as §1
TK-10 = experiment: Growth inhibition of human TK10 cells at 10 uM after 48 hrs by SRB assay; settings: TK-10, 48 h, read-out: GI; procedure, shortened: as §1
MDA-MB-468 = experiment: Growth inhibition of human MDA-MB-468 cells assessed as cell growth at 10 uM after 48 hrs by SRB assay; settings: MDA-MB-468, 48 h, read-out: GI; procedure, shortened: as §1
K562 = experiment: Growth inhibition of human K562 cells at 10 uM after 48 hrs by SRB assay; settings: K562, 48 h, read-out: GI; procedure, shortened: as §1
SF-268 = experiment: Growth inhibition of human SF268 cells at 10 uM after 48 hrs by SRB assay; settings: SF-268, 48 h, read-out: GI; procedure, shortened: as §1
[5] = Growth inhibition of human MOLT4 cells at 10 uM after 48 hrs by SRB assay; settings: MOLT-4, 48 h, read-out: GI; procedure, shortened: as §1
MDA-MB-231 = experiment: Growth inhibition of human MDA-MB-231 cells at 10 uM after 48 hrs by SRB assay; settings: MDA-MB-231, 48 h, read-out: GI; procedure, shortened: as §1
NCI-H322M = experiment: Growth inhibition of human NCI-H322M cells at 10 uM after 48 hrs by SRB assay; settings: read-out: GI; procedure, shortened: as §1
[6] = Growth inhibition of human SF539 cells at 10 uM after 48 hrs by SRB assay; settings: SF-539, 48 h, read-out: GI; procedure, shortened: as §1
T47D = experiment: Growth inhibition of human T47D cells at 10 uM after 48 hrs by SRB assay; settings: read-out: GI; procedure, shortened: as §1
NCI-H460 = experiment: Growth inhibition of human NCI-H460 cells at 10 uM after 48 hrs by SRB assay; settings: NCI-H460, 48 h, read-out: GI; procedure, shortened: as §1
SK-MEL-5 = experiment: Growth inhibition of human SK-MEL-5 cells at 10 uM after 48 hrs by SRB assay; settings: SK-MEL-5, 48 h, read-out: GI; procedure, shortened: as §1
SR = experiment: Growth inhibition of human SR cells at 10 uM after 48 hrs by SRB assay; settings: read-out: GI; procedure, shortened: as §1
[7] = Growth inhibition of human UACC62 cells at 10 uM after 48 hrs by SRB assay; settings: UACC-62, 48 h, read-out: GI; procedure, shortened: as §1
[8] = Growth inhibition of human BT549 cells at 10 uM after 48 hrs by SRB assay; settings: BT-549, 48 h, read-out: GI; procedure, shortened: as §2
HT-29 = experiment: Growth inhibition of human HT-29 cells at 10 uM after 48 hrs by SRB assay; settings: HT-29, 48 h, read-out: GI; procedure, shortened: as §1
[9] = Growth inhibition of human HCC2998 cells at 10 uM after 48 hrs by SRB assay; settings: HCC 2998, 48 h, read-out: GI; procedure, shortened: as §1
COLO 205 = experiment: Growth inhibition of human COLO205 cells at 10 uM after 48 hrs by SRB assay; settings: COLO 205, 48 h, read-out: GI; procedure, shortened: as §2
SNB-75 = experiment: Growth inhibition of human SNB75 cells at 10 uM after 48 hrs by SRB assay; settings: SNB-75, 48 h, read-out: GI; procedure, shortened: as §1
RPMI-8226 = experiment: Growth inhibition of human RPMI8226 cells at 10 uM after 48 hrs by SRB assay; settings: RPMI-8226, 48 h, read-out: GI; procedure, shortened: as §1
SK-MEL-2 = experiment: Growth inhibition of human SK-MEL-2 cells at 10 uM after 48 hrs by SRB assay; settings: SK-MEL-2, 48 h, read-out: GI; procedure, shortened: as §1
[10] = Growth inhibition of human HCT15 cells at 10 uM after 48 hrs by SRB assay; settings: HCT-15, 48 h, read-out: GI; procedure, shortened: as §1
DU-145 = experiment: Growth inhibition of human DU145 cells at 10 uM after 48 hrs by SRB assay; settings: DU-145, 48 h, read-out: GI; procedure, shortened: as §1
U-251 = experiment: Growth inhibition of human U251 cells at 10 uM after 48 hrs by SRB assay; settings: U-251, 48 h, read-out: GI; procedure, shortened: as §1
PC-3 = experiment: Growth inhibition of human PC3 cells at 10 uM after 48 hrs by SRB assay; settings: PC-3, 48 h, read-out: GI; procedure, shortened: as §1
NCI-H522 = experiment: Growth inhibition of human NCI-H522 cells at 10 uM after 48 hrs by SRB assay; settings: NCI-H522, 48 h, read-out: GI; procedure, shortened: as §1
[11] = Growth inhibition of human UACC257 cells at 10 uM after 48 hrs by SRB assay; settings: UACC-257, 48 h, read-out: GI; procedure, shortened: as §1
[12] = Growth inhibition of human NCI-ADR-RES cells at 10 uM after 48 hrs by SRB assay; settings: read-out: GI; procedure, shortened: as §1
Malme-3M = experiment: Growth inhibition of human MALME-3M cells at 10 uM after 48 hrs by SRB assay; settings: read-out: GI; procedure, shortened: as §1

Structure (SMILES): Cc1ccc(-c2nc3ccc(Cl)cc3c3nnc(S)n23)cc1
- inhibition of growth at 10 µM (NCI-H226): 27%
- inhibition of growth at 10 µM [1]: < 10%
- inhibition of growth at 10 µM [2]: < 10%
- inhibition of growth at 10 µM (786-0): < 10%
- inhibition of growth at 10 µM [3]: < 10%
- inhibition of growth at 10 µM (SNB-19): < 10%
- inhibition of growth at 10 µM (IGROV-1): < 10%
- inhibition of growth at 10 µM (SN12C): < 10%
- inhibition of growth at 10 µM [4]: < 10%
- inhibition of growth at 10 µM (HCT-116): < 10%
- inhibition of growth at 10 µM (TK-10): 19%
- inhibition of growth at 10 µM (MDA-MB-468): < 10%
- inhibition of growth at 10 µM (K562): 11%
- inhibition of growth at 10 µM (SF-268): < 10%
- inhibition of growth at 10 µM [5]: 13%
- inhibition of growth at 10 µM (MDA-MB-231): 16%
- inhibition of growth at 10 µM (NCI-H322M): < 10%
- inhibition of growth at 10 µM [6]: < 10%
- inhibition of growth at 10 µM (T47D): < 10%
- inhibition of growth at 10 µM (NCI-H460): < 10%
- inhibition of growth at 10 µM (SK-MEL-5): 12%
- inhibition of growth at 10 µM (SR): < 10%
- inhibition of growth at 10 µM [7]: < 10%
- inhibition of growth at 10 µM [8]: < 10%
- inhibition of growth at 10 µM (HT-29): < 10%
- inhibition of growth at 10 µM [9]: < 10%
- inhibition of growth at 10 µM (COLO 205): < 10%
- inhibition of growth at 10 µM (SNB-75): < 10%
- inhibition of growth at 10 µM (RPMI-8226): < 10%
- inhibition of growth at 10 µM (SK-MEL-2): < 10%
- inhibition of growth at 10 µM [10]: < 10%
- inhibition of growth at 10 µM (DU-145): < 10%
- inhibition of growth at 10 µM (U-251): < 10%
- inhibition of growth at 10 µM (PC-3): < 10%
- inhibition of growth at 10 µM (NCI-H522): < 10%
- inhibition of growth at 10 µM [11]: 33%
- inhibition of growth at 10 µM [12]: < 10%
- inhibition of growth at 10 µM (Malme-3M): < 10%
